Measured values as given in PMC4021451 (Journal of medicinal chemistry, 2012).

Assays:
[1] = tested on: CH1 (ovarian carcinoma) cells; assay: MTT cytotoxicity assay, CH1 cells; format: cell-based, human; details: read-out: IC50 CH1, 96 h exposure, mean ± SD
Method in brief: (§1)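 Cells were seeded in MEM at 1.5 × 10^3 (CH1), 4.0 × 10^3 (A549) or 2.5 × 10^3 (SW480) per well, given 24 h to resume exponential growth, then exposed to serial dilutions for 96 h. Medium was replaced with RPMI 1640 plus MTT in PBS (5 mg/mL solution) for 4 h, then DMSO. OD was read at 550 nm. At least three independent experiments were run, with triplicates per concentration.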

[2] = tested on: SW480 (colon adenocarcinoma) cells; assay: MTT cytotoxicity assay, SW480 cells; format: cell-based, human; details: read-out: IC50 SW480, 96 h exposure, mean ± SD
Method in brief: as §1

[3] = tested on: SW1573 cells (chemosensitive parental non-small-cell lung cancer line); assay: EZ4U viability assay in resistance models, SW1573; format: cell-based, human; details: read-out: IC50 SW1573, 96 h exposure
Method in brief: (§2)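 Cells were seeded at 2 × 10^3 per well and allowed to recover for 24 h. Test compound was then added in growth medium and exposed for 96 h. Viable cell proportion was read with the EZ4U kit. Media, all with 10% FBS: SW1573 and 2R120 in DMEM, A2780 and A2780/cis in RPMI 1640, P31 in MEM. Cells were grown at 37 °C in 5% CO2.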

[4] = tested on: ABCC1-overexpressing 2R120 cells; assay: EZ4U viability assay in resistance models, 2R120; format: cell-based, human; details: read-out: IC50 2R120, 96 h exposure
Method in brief: as §2

[5] = tested on: A2780/cis cells (cisplatin-selected subline); assay: EZ4U viability assay in resistance models, A2780/cis; format: cell-based; details: for IC50: read-out: IC50 A2780/cis, EZ4U assay, 96 h exposure
Method in brief: as §2

P31 (mesothelioma) cells = assay: EZ4U viability assay in resistance models, P31; format: cell-based; details: read-out: IC50 P31, 96 h exposure
Method in brief: as §2

[6] = tested on: P31/cis cells (cisplatin-resistant subline); assay: EZ4U viability assay in resistance models, P31/cis; format: cell-based; details: read-out: IC50 P31/cis, 96 h exposure
Method in brief: as §2

[7] = Reversed-phase HPLC lipophilicity; format: physicochemical; details: RP-HPLC, C18, methanol/15 mM aqueous formic acid, extrapolated to 100% H2O, 25 °C
Method in brief: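 Isocratic runs on a silica-based C18 column (4.6 mm × 250 mm), with methanol/15 mM aqueous formic acid from 5:95 to 50:50 depending on compound polarity. Flow 1.00 mL/min, UV 210 nm. […] Each compound ran at least twice in at least three mobile-phase compositions. log kw came from linear extrapolation of log k' versus methanol fraction.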

[8] = tested on: A2780 (ovarian carcinoma) cells; assay: EZ4U viability assay in resistance models, A2780; format: cell-based; details: read-out: IC50 A2780, 96 h exposure
Method in brief: as §2

A2780 cells = assay: Total Pt uptake levels by ICP-MS; format: cell-based; details: 2 h drug exposure
Method in brief: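 A2780 cells (4 × 10^5 per well) settled for 24 h, then were exposed to test compound for 2 h at 37 °C. After two ice-cold PBS washes, cells were lysed in tetramethylammonium hydroxide and diluted in 0.6 N HNO3. Pt was measured by ICP-MS against matrix-matched standards with 1 ppb indium internal standard and corrected for a cell-free blank well. Values are relative mean and SD from at least two independent experiments.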

[9] = tested on: A549 (non-small-cell lung carcinoma) cells; assay: MTT cytotoxicity assay, A549 cells; format: cell-based, human; details: read-out: IC50 A549, 96 h exposure, mean ± SD
Method in brief: as §1

Compound	IC50 [1]	IC50 [2]	IC50 [3]	IC50 [4]	IC50 [5]	IC50 (P31 (mesothelioma) cells)	IC50 [6]	log kw [7]	IC50 [8]	-fold resistance A2780/cis ([5]; A2780/cis versus A2780)	Cellular drug uptake (total Pt levels) (A2780 cells)	IC50 [9]
N.N.[Cl][Pt][Cl] [cisplatin]	0.16 ± 0.03 µM	3.5 ± 0.3 µM	6.5 ± 0.1 µM	> 20 µM	3.7 ± 0.3 µM	4 ± 0.3 µM	> 20 µM					
CC(=O)[O-].CC(=O)[O-].N.NC1CCCCC1.[Cl-].[Cl-].[Pt+4] [satraplatin, (OC-6-43)-diacetatoamminedichlorido(cyclohexylamine)platinum(IV)]					5.7 ± 0.2 µM			1.79 ± 0.01	0.5 ± 0.3 µM	11.4 fold	enhanced drug uptake	
(OC-6-54)-Dichlorido(N,N-dimethylethane-1,2-diamine)-hydroxidomethoxidoplatinum(IV) [1b]	2.5 ± 0.2 µM	40 ± 14 µM						0.09 ± 0.01				73 ± 3 µM
